The EternaBench riboswitch data

Test system: MS2 coat protein
Experiment: apparent Kd, MS2 coat protein; higher = weaker binding; RNA-MaP array; FMN 200 µM where present
Summary of the method: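 The apparent Kd is reported as the median of filtered per-cluster binding-curve fits. To get these curves, designs transcribed by stalled E. coli RNA polymerase on Illumina sequencing-chip clusters were titrated with SNAP-549-labelled MS2 coat protein from 0.7 or 1.5 nM, doubling to 3 µM. Titrations were run without and then with constant ligand in 100 mM Tris-HCl pH 7.5, 80 mM KCl, 4 mM MgCl2, BSA, DTT, yeast tRNA and Tween-20, and green signal was normalised to red-channel RNA signal and control-cluster median Fmax.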

[1] = designed as: OFF switch for flavin mononucleotide, no ligand
[2] = ligand present: flavin mononucleotide, designed as: OFF switch for flavin mononucleotide
[3] = designed as: ON switch for flavin mononucleotide, no ligand
[4] = ligand present: flavin mononucleotide, designed as: ON switch for flavin mononucleotide

Row | Sequence | apparent Kd [1] [nM] | apparent Kd [2] [nM] | apparent Kd [3] [nM] | apparent Kd [4] [nM]
1 | UAUCGAGUAGCAGGAUAUUAUGUGGCUAAUUCCGAGUCUGAUGCUUCACAUGAGGAUCACCCAUGUAAGAAGGGCUAACUCGGG | 26.2 | 63.7 | – | –
2 | UGCCAAGCAGGAUAUGCACGUAAUAACAUGAGGAUCACCCAUGUGACCGAUUUAUAUUCUGCAGAAGGGCUUGGAU | 54.9 | 152 | – | –
3 | AUGCCCUGAGGAUAUCUCAUCCCGCACAUGAGGAUCACCCAUGUUCUUCUCCGGGUUCCGAGAGAAGGCAGGCCUA | 157 | 81.9 | – | –
4 | GAUCGUAUCCUAGGAUAUUCAUUAAACAUGAGGAUCACCCAUGUUAAUUUGGGAGAAGGAGGAUACGAUCAACAGCGAAAGCUG | – | – | 10.6 | 5.15
5 | AGUGUCAUCGAGAAGGCCUCAACAUGAGGAUCACCCAUGUUGCAAAAUGGGAGGAUAUCGCGCGUUAAAAAACGUUUCGUAGCA | – | – | 38.3 | 17.5
6 | AGCUACGUUUCGUAGCAGUGUCAUCGAGAAGGCCUUAUUACAUGAGGAUCACCCAUGUGGACAUGGGAGGAUAUCGAUGAUACA | – | – | 61.3 | 8.06
7 | GAGCCUCCGUAGAAGGCCGCGGAAUUCGAACGCGGAGGAUAUACAUGAGGAUCACCCAUGUGAAAGUGGAAAGAUAAAACGCUU | 12.4 | 30.4 | – | –
8 | UUCGUGUAAGGAUAUACGACCCAUCCCAUUGGGAUGGACACGUAGAAGGUACAUGAGGAUCACCCAUGUGCUCC | 27.3 | 135 | – | –
9 | AUCAUGUAAGGAUAUCUUACAUGUGACGAAAGUCACAGUUAAGAGAAGGUACAUGAGGAUCACCCAUGUAUAAC | 27.4 | 54.9 | – | –
10 | AUUUUACAUGAGGAUCACCCAUGUUUUGGUGGAUCAGGAUAUAGAUCGGAUGAGUUCUGGCUAGAAGGGAUAUAUA | – | – | 93.6 | 86.5
11 | CGAUUUUUGAUCCGUUUUUUCUACAUGAGGAUCACCCAUGUGCAGGAUAUCGUGGUGUUUUACUACGAGAAGGGCAAUUUCACG | 84.8 | 198 | – | –
12 | UACCUCACUUCUUUGACUCACAUGAGGAUCACCCAUGUAAUAUAGGAUAUGCAUUUUAUUUCUUUGCAGAAGGAUAUUAGUUUU | 42.8 | 79.2 | – | –
13 | AUCGGUCCGUAGAAGGGUGACAUGAGGAUCACCCAUGUGCCGUGUGCAUUUAUGCCUCCACGGCCACAGGAUAUACGGAGUUGA | – | – | 80.1 | 39.1
14 | AGAUUUGUACAUGAGGAUCACCCAUGUUAAUAGGUGUUUGUCAGAAGGCAUUAAUAGAGAUUUAAUGAGGAUAUGAUGUUACAA | – | – | 49.3 | 35.2
15 | GUAGAGUAGUGAGGAUAUACGAGAUCGAUAGAUCGGCGAUCCAUAUAUACAUGAGGAUCACCCAUGUAGAAGGCACUUCUCUAC | 6.99 | 103 | – | –
16 | GUGAACAUGAGGAUCACCCAUGUAGCUCACUGCCAGUGGCUACAGGAUAUAGCACCUCGAGGGUGCUAGAAGGGUGGCCUAGAA | – | – | 62.9 | 16.8
17 | GCGCGAAGGUAGGAUAUCCAGGCAUCUUGCCGCGGAGAAGGACCCACAUGAGGAUCACCCAUGUGGUGAUCCUG | 13.5 | 14.4 | – | –
18 | GGACGGUUAGUGAGGAUAUGCUCUACCUCGGUAGAGCAGAAGGCACAUGAGGAUCACCCAUGUGAAAACUGUUC | 16.6 | 21.2 | – | –
19 | GUCAGCUCGUGAGGAUAUACAUCACUGCUUCGGCAGUGUAUUAACAUCACAUGAGGAUCACCCAUGUAGAAGGCACGAGCUGAU | 16 | 22.7 | – | –
20 | GUGCGUGGCUAGGAUAUUGUGGAGUUUAGUCAGCGAGAAGGAGCCACAUGAGGAUCACCCAUGUGGUGUAGCUC | 17.2 | 94.5 | – | –
21 | UUUAUGUCAGGAUAUACAUGAGGAUCACCCAUGUAUAUCUAAAAAUAUACAUGGGAAUGUAGAAGGGACCUCCU | 53 | 46.3 | – | –
22 | GCCUGCUGGCGAGGAUAUUCUGUGCGGUUCCGGCUCGUGUCUGUUACAUGAGGAUCACCCAUGUAGGAGAAGGUGUCUGUGGCC | 4.75 | 5.01 | – | –
23 | GCGUCUCCUGUCAGGAUAUGCACCGGCUCGCCGGCGUAGAAGGGACAUGAGGAUCACCCAUGUGGUCUACACUU | – | 339 | – | –
24 | AUUAAGCAGCAGGAUAUAAUUAUCUGAAGGUGGUUAGAAGGGCUGACAUGAGGAUCACCCAUGUGCUCUUCGUG | 16.2 | 32.2 | – | –

Row | Sequence | apparent Kd [1] [nM] | apparent Kd [2] [nM] | apparent Kd [3] [nM] | apparent Kd [4] [nM]
25 | GUCGGAAACGACAAAAGUAUGGAUCCAGAAGGCAUGACACAUGAGGAUCACCCAUGUCUAAGACAUGAGGAUAUGGAUCCAUAC | – | – | 5.24 | 3.67
26 | GUCAGCUCGUGAGGAUAUACAUGUGCUGGAUACAGCACUAAAGAUUUCACAUGAGGAUCACCCAUGUAGAAGGCACGAGCUGAU | 16.9 | 38 | – | –
27 | AAGUAGGUAGGAUAUGCAUAGAUACAGAUUCAUGUGGAACUACAUGAGGAUCACCCAUGUAGAAGGACCUAAUA | 21.1 | 29.6 | – | –
28 | GUGUAGUCAGGAUAUACAUAGGAAGAGAAGAGAAGAUAAGCACAUGAGGAUCACCCAUGUAGAAGGGACAGUGU | 65.1 | 70.7 | – | –
29 | CAGCUACCCAGUAUGGGUAUUUUUACAGAAGGCCAGGUACAUGAGGAUCACCCAUGUUAAGUUAUGGAGGAUAUGUUAGUGUAU | – | – | 27.9 | 7.18
30 | UUUGUACAUGAGGAUCACCCAUGUUAGGAUAUCUCGCCGUCGGCUUGCCGACGGUAUUAGAGAAGGGACAAGGG | 136 | 108 | – | –
31 | GUCGAGUGAGGAUAUGGUGAGUAGUGCCAGAGCGCUGCUCACCAGAAGGCACAUGAGGAUCACCCAUGUAUAGC | 16.8 | 29.9 | – | –
32 | AAUGUUUGAUUCCACUUAUACAUGAGGAUCACCCAUGUUAUCGAGGAUAUGCAUUAGAGCGUUUAGCAGAAGGCGAUGUAAUUG | 7.41 | 20.3 | – | –
33 | GUGCAAUGAGGAUAUACGUAGGUGAAAAUCUGUGUGCUCCUACAUGAGGAUCACCCAUGUAGAAGGCAUGUCAC | 17.1 | 28.2 | – | –
34 | GGUGCGUAUGUGAGGAUAUGCUGGUCCUUGGUUCAGCAGAAGGCACAUGAGGAUCACCCAUGUGGUGUCGUACC | 289 | 26.4 | – | –
35 | CUAGCUAUCGGAGGAUAUUCAUAGCCGAAAGGCACAUGAGGAUCACCCAUGUGCGGAAACGCUUGGGAGAAGGCCGAUAGCUAG | – | – | 25.7 | 15.2
36 | CAGGUAGACUGAGGAUAUACACAAAACAGCUAGUCUAUCUAGCUGAUCACAUGAGGAUCACCCAUGUAGAAGGCAGUCUGCCUG | 19.2 | 55.2 | – | –
37 | AUCAGCUCGUCAGGAUAUACGUCACUGCGUCAGCAGUGUGGUAAGAUGACAUGAGGAUCACCCAUGUAGAAGGGACGAGCUGAU | 6.82 | 15.8 | – | –
38 | UUUUAACAGUCAGGAUAUGUAACGCACAACGGCGCAGAAGGGACAUGAGGAUCACCCAUGUUAUGGUUCUGGUACUAUGACGUU | 18.8 | 23.1 | – | –
39 | GGAAACUACGAGAAGGACAUGUGGUCCUUCAGUUACAUGAGGAUCACCCAUGUAGGAUAUCGUAGUUUCAGGAUCGUGAGAUCG | 35.6 | 9.39 | – | –
40 | AAAAAACAUGAGGAUCACCCAUGUCCUCGGACAUGAGGAUAUGUACAGACUUCGGUCUGUACAGAAGGCAUGUCAA | – | – | 658 | 585
41 | GGAUGAGAAACUCAUCCAAAUCGAACAUGAGGAUCACCCAUGUAGGAUAUGCUACUCAAAGAGUAGCAGAAGGACAUGUGCUUU | 35 | 232 | – | –
42 | GCUGCAUAGGCAGGAUAUGCAAGAAUUGAAAUAAAAUAUAAUAAAUGAACAUGAGGAUCACCCAUGUAGAAGGGCCUGUGCAGU | 20.8 | 21.4 | – | –
43 | AGGUACGGUCGAUCAUAUCAAGGUAGAAGGCGACUGGGAAUGUGAGACAUGAGGAUCACCCAUGUCGAGGAUAUACCUGAAAGU | 88.9 | 50.1 | – | –
44 | AUGGUUGUCGUAGGAUAUGUAGGAUAUUCCUACAUGAGGAUCACCCAUGUUCGCAUGGAAGAAGGACAGAAGGACGAUGACCAG | – | – | 1020 | 9.57
45 | GUACCUUAUGAGAAGGCGGUCAUGAAACAUGAUCGAGGAUAUCAUGUAAACAUGAGGAUCACCCAUGUAUGGGUAUUAUGGUAA | – | – | 61.1 | 11.2
46 | AUACUAAAUGAAGGAUAUCUAAGCAUAAACCUGAGAGAAGGUCAUUUUUACAUGAGGAUCACCCAUGUUGUGGUUAAUGGGUUA | 216 | 317 | – | –
47 | CCGCAAAAGCAGGAUAUCGUAUCGGAUACGAUACGAGAAGGGUUUACAUGAGGAUCACCCAUGUUCCUUAGCGG | 31.5 | 36 | – | –
48 | CUCUUACAUGAGGAUCACCCAUGUGUUGUCGUGGGAGGAUAUCCUGGUUCGGUGGCGUUGGGAGAAGGCCUAUGUC | – | – | 722 | 242
